ChEMBL document CHEMBL3616466, “Pyrazolo[3,4-h]quinolines promising photosensitizing agents in the treatment of cancer” (Eur J Med Chem, 2015)
Each block holds one compound with its values, some of them ahead of it. Activity calls are given as the source filed them. The calls are words filed in the database; no cut-off is given here.

Columns and labels:
[1] = system: A549; assay: Cytotoxicity against human A549 cells assessed as growth inhibition after 72 hrs by MTT assay; type: functional; conditions: A549, 72 h
Outline: (§1)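 Cells (5 × 10³ per well) pre-incubated 24 h at 37 °C, 5% CO₂, then exposed in the dark to serial concentrations diluted from DMSO stock into complete medium for 72 h at 37 °C. Viability read by MTT; GI50 derived. LoVo in Ham's F-12, MCF-7 and A-549 in DMEM, all with 10% FBS and penicillin/streptomycin.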

[2] = system: LoVo; assay: Photocytotoxicity against human LoVo cells assessed as growth inhibition at 3.75 J/cm'2 irradiation for 30 mins followed by drug treated for 72 hrs by MTT assay; type: functional; conditions: light or radiation study
Outline: (§2)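 Cells seeded at 5 × 10³ per well and pre-incubated 24 h. Drug dilutions in HBSS (pH 7.2, from DMSO stock) added for 30 min at 37 °C, then UV-A irradiation at the stated dose. Drug solution then replaced with culture medium and plates incubated 72 h. Viability by MTT; GI50 from concentration series.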

[3] = system: MCF7; assay: Photocytotoxicity against human MCF7 cells assessed as growth inhibition at 3.75 J/cm'2 irradiation for 30 mins followed by drug treated for 72 hrs by MTT assay; type: functional; conditions: MCF7, light or radiation study; outline: as §2
[4] = system: Jurkat; assay: Photocytotoxicity against human Jurkat cells assessed as growth inhibition at 1.25 J/cm'2 irradiation for 30 mins followed by drug treated for 72 hrs by MTT assay; type: functional; conditions: light or radiation study; outline: as §2
[5] = system: MCF7; assay: Photocytotoxicity against human MCF7 cells assessed as growth inhibition at 2.5 J/cm'2 irradiation for 30 mins followed by drug treated for 72 hrs by MTT assay; type: functional; conditions: MCF7, light or radiation study; outline: as §2
[6] = system: HL-60; assay: Photocytotoxicity against human HL60 cells assessed as growth inhibition at 2.5 J/cm'2 irradiation for 30 mins followed by drug treated for 72 hrs by MTT assay; type: functional; conditions: HL-60, light or radiation study; outline: as §2
[7] = system: A549; assay: Photocytotoxicity against human A549 cells assessed as growth inhibition at 2.5 J/cm'2 irradiation for 30 mins followed by drug treated for 72 hrs by MTT assay; type: functional; conditions: A549, light or radiation study; outline: as §2
[8] = system: HL-60; assay: Cytotoxicity against human HL60 cells assessed as growth inhibition after 72 hrs by MTT assay; type: functional; conditions: HL-60, 72 h
[9] = system: MCF7; assay: Cytotoxicity against human MCF7 cells assessed as growth inhibition after 72 hrs by MTT assay; type: functional; conditions: MCF7, 72 h; outline: as §1
[10] = system: Jurkat; assay: Cytotoxicity against human Jurkat cells assessed as growth inhibition after 72 hrs by MTT assay; type: functional
[11] = system: LoVo; assay: Cytotoxicity against human LoVo cells assessed as growth inhibition after 72 hrs by MTT assay; type: functional; outline: as §1
[12] = system: HL-60; assay: Photocytotoxicity against human HL60 cells assessed as growth inhibition at 1.25 J/cm'2 irradiation for 30 mins followed by drug treated for 72 hrs by MTT assay; type: functional; conditions: HL-60, light or radiation study; outline: as §2
[13] = system: A549; assay: Photocytotoxicity against human A549 cells assessed as growth inhibition at 3.75 J/cm'2 irradiation for 30 mins followed by drug treated for 72 hrs by MTT assay; type: functional; conditions: A549, light or radiation study; outline: as §2
[14] = system: LoVo; assay: Photocytotoxicity against human LoVo cells assessed as growth inhibition at 2.5 J/cm'2 irradiation for 30 mins followed by drug treated for 72 hrs by MTT assay; type: functional; conditions: light or radiation study; outline: as §2
[15] = system: Jurkat; assay: Photocytotoxicity against human Jurkat cells assessed as growth inhibition at 2.5 J/cm'2 irradiation for 30 mins followed by drug treated for 72 hrs by MTT assay; type: functional; conditions: light or radiation study; outline: as §2
[16] = system: Escherichia coli; assay: Induction of DNA damage in Escherichia coli pBR322 DNA measured at 7.5 J/cm'2 UV-A irradiation by neutral agarose electrophoresis
Outline: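 pBR322 plasmid (100 ng) in 10 mM phosphate buffer pH 7.2 irradiated at 7.5 J/cm² UV-A with compound at a compound/DNA ratio of 3/1. Aliquots incubated at 37 °C with Fpg or Endo III. Run on 1% agarose in TAE at 70 V for 4 h; supercoiled, open circular and linear bands quantified.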

[17] = system: LoVo; assay: Ratio of angelicin GI50 to compound GI50 for human LoVo cells assessed as growth inhibition at 3.75 J/cm'2 irradiation for 30 mins followed by drug treated for 72 hrs by MTT assay; type: functional
Outline: (§3)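 Cells were pre-incubated 30 min at 37 °C with drug in HBSS, irradiated, then drug replaced with medium. Ratio is angelicin GI50 divided by compound GI50.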

[18] = Induction of superoxide anion generation measured after UV-A irradiation by NBT reduction assay; type: physicochemical
Outline: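 Compound (10⁻⁵ M) with nitroblue tetrazolium (1.6 × 10⁻⁴ M) in carbonate buffer pH 10 irradiated with increasing UV-A doses. Absorbance at 560 nm followed as the superoxide read-out.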

[19] = system: Jurkat; assay: Induction of lipid peroxidation in human Jurkat cells at 2 uM measured 24 hrs post 2.5 J/cm'2 irradiation by TBA assay; type: functional, cell-based
Outline: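 TBA test for TBARS performed on supernatant medium and on cell lysates 24 h post-irradiation. Mean ± SEM of three experiments.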

[20] = system: Jurkat; assay: Photocytotoxicity against human Jurkat cells assessed as reduction of cell survival at 0.2 uM measured 72 hrs post 2.5 J/cm'2 irradiation by MTT assay in the presence of vitamin E, NaN3, DABCO, DMTU and MANN; type: functional, cell-based
Outline: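 Jurkat cells irradiated at 2.5 J/cm² with compound in HBSS together with a scavenger: vitamin E 60 µM, NaN₃ 10 mM, DABCO 1 mM, GSH 1 mM, DMTU 1 mM or mannitol 10 mM. Medium replaced after irradiation; viability by MTT 72 h later.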

[21] = system: A549; assay: Photocytotoxicity against human A549 cells assessed as inhibition of colony formation at 2.5 J/cm'2 irradiation after 1 to 2 weeks using crystal violet staining by optical microscopy; type: functional, cell-based
Outline: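 A-549 cells (10 × 10³) plated in dishes. After 24 h, irradiated at 2.5 J/cm² with compound at varying concentrations. Medium replaced, then cultured 1–2 weeks with medium changes every 2–3 days. Stained with crystal violet; colonies of ≥50 cells counted visually. Expressed as % of untreated cells; mean ± SEM of three experiments.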

[22] = system: Jurkat; assay: Induction of apoptosis in human Jurkat cells assessed as ROS production at 1 to 2 uM using HE and DCFDA staining measured 24 hrs post 2.5 J/cm'2 irradiation by FACS assay; type: functional, cell-based
[23] = system: Jurkat; assay: Induction of apoptosis in human Jurkat cells assessed as lysosome death at 1 to 2 uM using acridine orange staining measured 24 hrs post 2.5 J/cm'2 irradiation by flow cytometry; type: functional, cell-based
[24] = system: Jurkat; assay: Induction of apoptosis in human Jurkat cells assessed as reduction in alive cells using Annexin-V and propidium iodide staining at 1 to 2 uM measured 24 hrs post 2.5 J/cm'2 irradiation by flow cytometry analysis; type: functional, cell-based
Outline: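 Jurkat cells irradiated (2.5 J/cm²) with compound at 1 or 2 µM. After 24 h, co-stained with Annexin V-FITC and PI and analysed by flow cytometry (excitation 488 nm; emission 525 and 585 nm). Mean of three independent experiments.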

[25] = system: Jurkat; assay: Induction of apoptosis in human Jurkat cells assessed as increase in cleaved caspase 3 level at 1 uM measured 24 hrs post 2.5 J/cm'2 irradiation by Western blot analysis; type: functional, cell-based
Outline: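 Jurkat cells irradiated (2.5 J/cm²) with compound at 1 µM. At 24 h, cells washed in cold PBS and lysed on ice for 20 min. 20 µg protein run on 8–16% gradient gels and transferred to nitrocellulose. Probed with rabbit anti-caspase-3 and β-actin (1:1000, 2 h), then peroxidase anti-rabbit IgG; ECL detection.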

[26] = Induction of singlet oxygen generation measured after UV-A irradiation by RNO bleaching assay; type: physicochemical
Outline: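 Compound (2.2 × 10⁻⁵ M), RNO (4 × 10⁻⁵ M) and imidazole (4 × 10⁻⁵ M) in phosphate buffer pH 7.3 irradiated with increasing UV-A doses. Absorbance read at 440 nm; reported as % RNO bleaching.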

[27] = system: Jurkat; assay: Induction of apoptosis in human Jurkat cells assessed as reduction in mitochondrial potential at 1 to 2 uM using JC-1 staining measured 24 hrs post 2.5 J/cm'2 irradiation by FACS assay; type: functional, cell-based
Outline: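 At 24 h after 2.5 J/cm² irradiation with compound at 1 or 2 µM, Jurkat cells were pelleted and resuspended in HBSS with 1 µM JC-1. After 10 min at 37 °C, fluorescence read at 530 and 590 nm by flow cytometry. Mean ± SEM, n=3.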

[28] = system: MCF7; assay: Ratio of angelicin GI50 to compound GI50 for human MCF7 cells assessed as growth inhibition at 3.75 J/cm'2 irradiation for 30 mins followed by drug treated for 72 hrs by MTT assay; type: functional; outline: as §3

SMILES: Cn1c2c(cc(S(=O)(=O)c3ccccc3)c1=O)CCc1c-2cnn1-c1cccc(Cl)c1
- GI50 [1]: > 20000 nM
- GI50 [2]: 7540 nM
- GI50 [3]: 9010 nM
- GI50 [4]: > 20000 nM
- GI50 [5]: 12700 nM
- GI50 [6]: 2440 nM
- GI50 [7]: > 20000 nM
- GI50 [8]: > 20000 nM
- GI50 [9]: > 20000 nM
- GI50 [10]: 11300 nM
- GI50 [11]: > 20000 nM
- GI50 [12]: > 20000 nM
- GI50 [13]: 8400 nM
- GI50 [14]: 13100 nM
- GI50 [15]: 2810 nM

SMILES: COc1ccc(-n2ncc3c4nc(OC)c(S(=O)(=O)c5ccccc5)cc4ccc32)cc1
- GI50 [1]: > 20000 nM
- GI50 [2]: 160 nM
- GI50 [3]: 590 nM
- GI50 [4]: 1500 nM
- GI50 [5]: 1230 nM
- GI50 [6]: 760 nM
- GI50 [7]: 350 nM
- GI50 [8]: > 20000 nM
- GI50 [9]: 16200 nM
- GI50 [10]: > 20000 nM
- GI50 [11]: > 20000 nM
- GI50 [12]: 990 nM
- GI50 [13]: 90 nM
- GI50 [14]: 420 nM
- GI50 [15]: 540 nM

- Activity [18]: Active
- Activity [26]: Active
SMILES: Cn1c(=O)c(S(=O)(=O)c2ccccc2)cc2ccc3c(cnn3-c3ccc(Cl)cc3)c21
- GI50 [2]: 40 nM
- Activity [16]: inactive
- GI50 [3]: 170 nM
- GI50 [4]: 200 nM
- GI50 [5]: 330 nM
- Ratio IC50 [17]: 27
- GI50 [6]: 310 nM
- GI50 [7]: 260 nM
- Activity [19]: Active
- Activity [20]: inactive
- Activity [21]: Dose-dependent effect
- Activity [22]: Active
- Activity [23]: Active
- Activity [24]: Active
- GI50 [12]: 390 nM
- GI50 [13]: 80 nM
- Activity [25]: Active
- GI50 [14]: 160 nM
- GI50 [15]: 100 nM
- Activity [27]: Active
- Ratio IC50 [28]: 8

SMILES: COc1nc2c(cc1S(=O)(=O)c1ccccc1)CCc1c-2cnn1-c1cccc(Cl)c1
- GI50 [1]: > 20000 nM
- GI50 [2]: 2990 nM
- GI50 [3]: 2520 nM
- GI50 [4]: 1950 nM
- GI50 [5]: 5150 nM
- GI50 [6]: 530 nM
- GI50 [7]: 13300 nM
- GI50 [8]: > 20000 nM
- GI50 [9]: > 20000 nM
- GI50 [10]: 13200 nM
- GI50 [11]: > 20000 nM
- GI50 [12]: 3420 nM
- GI50 [13]: 6610 nM
- GI50 [14]: 9840 nM
- GI50 [15]: 1340 nM
